From publication PMC5395284 (Journal of Experimental Pharmacology, 2017)

Tests used:
Wistar rat brain = experiment: Brain neurotransmitter levels; assay type: in vivo; conditions: 4 weeks treatment
Summary of the method: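 Wistar rats on high-fat diet for up to 4 weeks, caged ≤6 per cage at 25°C±2°C. Groups: control, oral SSRI test compound 20 mg/kg b.w., statin test compound 40 mg/kg b.w., or both, for 4 weeks. Brain (100 mg) homogenized in 1 mL 0.1 M perchloric acid with 0.05% EDTA, centrifuged 18,000 rpm, 10 min, 4°C. Mean±SD, n=6; p<0.05 versus lipid control.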

[1] = assay type: in vivo, Wistar rat
[2] = system: hyperlipidemic Wistar rats; experiment: Plasma lipid levels; assay type: in vivo, Wistar rat; conditions: 4 weeks treatment; for reduction in total cholesterol level: plasma, in comparison to lipid control
[3] = assay type: in vivo, Wistar rat; remark: listed apart in the source
[4] = after 2-week dosing of FLX; cited from earlier work
[5] = STT+FLX compared to STT monotherapy
[6] = STT+FLX for 4 weeks compared to STT-alone treatment

Row | SMILES | brain concentration of 5-hydroxytryptamine (5HT) (Wistar rat brain; mean±SD, n=6) | effect on brain level of HIAA (Wistar rat brain; versus control) | effect on plasma triglyceride level ([2]; versus lipid control) | reduction in total cholesterol level [2] | increase in bioavailability [4] | other results
1 | CNCCC(Oc1ccc(C(F)(F)F)cc1)c1ccccc1 (stereo not drawn) [FLX, fluoxetine] | 0.62 ± 0.15 µg/g | failed to alter | failed to produce any significant effect | 16.3% | – | brain concentration of dopamine (Wistar rat brain; mean±SD, n=6): 1.48 ± 0.14 µg/g; accumulation in the brain relative to plasma ([1]; after multiple-dose administration): multifold higher
2 | CCC(C)(C)C(=O)O[C@H]1C[C@@H](C)C=C2C=C[C@H](C)[C@H](CC[C@@H]3C[C@@H](O)CC(=O)O3)[C@H]21 [STT, simvastatin] | 0.45 ± 0.14 µg/g | unaffected | significant reduction | 41.6% | – | effect on brain level of dopamine (Wistar rat brain; versus control): unaffected; percentage increase in AUC0−t in brain [1, 5]: 79%; effect on plasma HDL level ([2]; versus lipid control): increase in plasma HDL level; increase in AUC in plasma [3, 6]: 41.6%; increase in Cmax in plasma [3, 6]: 57.9%
3 | CCC(C)(C)C(=O)O[C@H]1C[C@@H](C)C=C2C=C[C@H](C)[C@H](CC[C@@H](O)C[C@@H](O)CC(=O)O)[C@H]21 [STA, simvastatin acid] | – | – | – | – | – | reduction in bioavailability (AUC0−∞) in plasma [3, 5]: 36%
4 | COc1ccc2[nH]c([S+]([O-])Cc3ncc(C)c(OC)c3C)nc2c1 (stereo not drawn) [omeprazole] | – | – | – | – | 7.1 fold | –
5 | COc1ccc2c(c1)[C@]13CCCC[C@@H]1[C@H](C2)N(C)CC3 [dextromethorphan] | – | – | – | – | 27 fold | –
